This note sets out measurements from PubChem BioAssay AID602194 (The Scripps Research Institute Molecular Screening Center, 2012).

Structures are written as SMILES. Out of some 2,400 compounds screened, about 140 (5.8%) were called active. Not all results are given here. Unmarked numbers belong to inactive results.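 The calls were made as follows: active = mean activation across replicates exceeds the hit threshold derived in the earlier primary screen (cut at about 18% in these data); inactive = the rest.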

Sequence of Mu-type opioid receptor (Homo sapiens) + Delta-type opioid receptor (Homo sapiens) (P35372 whole entry, looked up): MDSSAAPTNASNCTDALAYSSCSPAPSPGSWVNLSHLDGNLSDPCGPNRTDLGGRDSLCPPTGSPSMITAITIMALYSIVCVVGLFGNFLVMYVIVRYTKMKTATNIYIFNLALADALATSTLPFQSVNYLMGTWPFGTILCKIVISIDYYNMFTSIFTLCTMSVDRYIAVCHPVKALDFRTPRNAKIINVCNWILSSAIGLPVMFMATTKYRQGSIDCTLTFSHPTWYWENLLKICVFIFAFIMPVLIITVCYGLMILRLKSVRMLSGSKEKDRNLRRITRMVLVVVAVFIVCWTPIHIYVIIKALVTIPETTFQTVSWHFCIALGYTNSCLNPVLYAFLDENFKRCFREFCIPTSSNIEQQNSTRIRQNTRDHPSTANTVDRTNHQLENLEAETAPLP
Sequence of Mu-type opioid receptor (Homo sapiens) + Delta-type opioid receptor (Homo sapiens) (P41143 whole entry, looked up): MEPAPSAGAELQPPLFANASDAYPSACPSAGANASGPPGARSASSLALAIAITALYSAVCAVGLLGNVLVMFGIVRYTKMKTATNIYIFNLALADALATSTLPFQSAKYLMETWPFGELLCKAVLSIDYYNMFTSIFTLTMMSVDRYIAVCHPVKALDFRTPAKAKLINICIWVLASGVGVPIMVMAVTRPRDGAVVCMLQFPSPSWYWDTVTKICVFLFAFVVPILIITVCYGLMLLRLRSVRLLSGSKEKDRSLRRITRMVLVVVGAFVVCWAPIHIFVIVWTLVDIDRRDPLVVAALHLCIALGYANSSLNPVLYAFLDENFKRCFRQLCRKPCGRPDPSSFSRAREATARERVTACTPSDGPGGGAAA

The assay addresses Mu-type opioid receptor (Homo sapiens) + Delta-type opioid receptor (Homo sapiens) (UniProt P35372+P41143). In words: agonists of MOR-DOR heterodimerization, counter-screen for MC4R biased agonist project, cell-based, luminescence (AID 602194).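 Also: 100% = deltorphin B at 0.9 µM final and 0% = DMSO alone.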 To be noted: U2OS PathHunter beta-arrestin, beta-gal luminescence; at 9.2 µM; active compounds read high; percent of deltorphin B response, DMSO zero. The procedure, abridged: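 System: U2OS cells with OPRM1, OPRD1 and beta-arrestin; doses: 9.2 µM single dose; timing: 23 h growth, 3 h compound 37 °C, 1 h detection; signal: luminescence; evaluation: mean % activation versus DMSO and Deltorphin B wells; control set: Deltorphin B high, DMSO low; repeats: triplicate wells per compound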
(The purpose of a counterscreen is to sort out artefacts and off-target activity.)
Regarding `COc1ccc(Nc2ncnc3sc(-c4ccccc4)cc23)c(OC)c1`, the activation was 3.93%.
On to `Cc1ccc(-c2csc(NC(=O)Cn3[nH]c(=O)c4ccccc4c3=O)n2)cc1`, for which the activation is 6.76%.
Then `CCCOc1ccc(C(=O)C(CCC(CNCC)C(=O)c2ccc(OCCC)cc2)CNCC)cc1` (stereo not given), with 17.3%; and `O=C(Nc1ccc2oc(-c3ccc4ccccc4c3)nc2c1)c1cccs1`, with 5.63%.
Then `COc1ccc(/C=N/NC(=O)Nc2ccc3nsnc3c2)c(OC)c1`, with 3.63%; and `COc1cccc(CNCCc2c[nH]c3ccccc23)c1OCc1ccccc1F`, with 39.6% (active).
With `CC(C)Oc1c(Br)cc(Br)cc1/C=N/NC(N)=S`, the activation was 9.18%.
Then `O=C(CCCN1C(=O)/C(=C/c2cccs2)SC1=S)Nc1ccc(O)cc1`, with 1.75%; and `CCN(CC)S(=O)(=O)c1ccc(C)c(NC(=O)COc2ccc(Br)cc2Cl)c1`, with 6.67%.
Then `Cc1cccc(NC(=O)Nc2cccc(Oc3c(F)c(F)c(F)c(F)c3F)c2)c1`, with 6.53%; and `CC(=O)Nc1ccc(-c2csc(NC(=O)Nc3ccccc3)n2)cc1`, with 4.45%; and `COc1cc(/C=C2\Oc3ccc(C#Cc4ccc(O)cc4)cc3C2=O)cc(OC)c1`, with 11.3%.
For the molecule `COc1ccc(CC(N)c2csc(NC(=O)NC(c3ccccc3)c3ccccc3)n2)cc1` (stereo not given), the activation was 27.4% (active).
For `O=C(Nc1nc(-c2ccc(-c3ccccc3)cc2)cs1)c1cnccn1` the value was 2.08%.
Regarding `N#CC(=C1SC=CS1)c1nc(-c2ccccc2)cs1`, the activation was 3.11%.
Then `C=CCn1c(SCC(=O)c2ccc(Br)cc2)nnc1C(C)NC(=O)Cc1ccc(OC)cc1` (stereo not given), with 7.14%.
Then `NC(N)=Nc1nc(-c2ccccc2)c2cc(Cl)ccc2n1`, with 5.11%; and `O=C(NC1CCCCCC1)c1cccnc1Sc1ccc(Cl)cc1`, with 3.4%; and `Cc1ccc(Nc2nnc(SCc3ccccc3)s2)cc1`, with 8.17%.
Then `Cc1cc(C)cc(C(=O)OCC(=O)NCCNC(=O)COC(=O)c2cc(C)cc(C)c2)c1`, with 3.35%.
For the molecule `O=C(N/N=C/c1ccc(OC(=O)c2ccccc2Cl)cc1)c1ccc(O)cc1`, the activation was 6.45%.
As for `Cc1ccc(NC(=O)Nc2ccccc2)c(Br)c1`, the activation is 7.33%.
For `Fc1ccccc1/C=N/Nc1cc(N2CCCCC2)ncn1`, the activation is 7.52%.
Then `CCCCCCCCCCOC(=O)Cn1c(COc2ccc(C)cc2)[n+](C)c2ccccc21`, with 22.4% (active); and `CCN1CCC2(CC1)N=C(c1ccc(F)cc1)C(=S)N2C(=O)c1ccc(C)cc1`, with 52% (active); and `CSc1ccc(S(=O)(=O)NCc2ccc(Cl)cc2)cc1`, with 8.41%.
Regarding `Cc1ccc(CCC(=O)Nc2ncc(Cc3cc(Cl)ccc3Cl)s2)o1`, the activation was 10.6%.
For `Brc1ccc(-c2csc(N/N=C/c3cccnc3)n2)cc1` the value was 5.84%; for `Cc1ccc(C(=O)Nc2ccc(NC(=O)c3cccs3)cc2)c(C)c1`, 6.51%.
Then `COc1ccc(Nc2oc(-c3ccccc3Cl)nc2C#N)cc1`, with 6.69%; and `Cc1ccsc1/C=N/Nc1ccc(Cl)nn1`, with 5.93%; and `COc1ccc2nc(NC(=O)c3ccc(Br)s3)sc2c1`, with 8.88%.
In the case of `COc1cc(NC(=O)c2cncc(-c3ccc(C#N)cc3)c2)cc(C(=O)Nc2cccc(C(F)(F)F)c2)c1`, the activation was 5.39%.
Then `O=C(/C=C/c1c(Cl)cccc1Cl)NCc1ccccc1`, with 5.53%.
For `CC(=O)Nc1cc(-c2ccccc2F)cn2c(-c3cccc(C(F)(F)F)c3)cnc12` the value was 2.54%; for `CN(C)C(=O)c1cccc(-c2cnc3c(NC=O)cc(-c4ccc(F)cc4)cn23)c1`, 1.45%.
Take `COc1ccc(C)c(Cn2c(-c3nonc3N)nc3ccccc32)c1`: the activation is 5.04%.
As for `CCN(CC)c1ccc(C(=O)N/N=C/c2ccc(N3CCOCC3)cc2)cc1`, the activation was 13.2%.
Then `Cc1nn2cc(-c3ccc(Cl)cc3)cnc2c1Br`, with 2.93%.
Take `Cc1ccc(-n2nc3cc(Cl)c(NC(=O)c4ccco4)cc3n2)cc1`: the activation is 0.83%.
